The target in the test is Indolethylamine N-methyltransferase (Oryctolagus cuniculus, UniProt O97972). Kind of test: Inhibition of New Zealand white rabbit lung INMT using N-methyltryptamine as substrate after 60 to 90 mins by liquid scintillation counting in presence of S-methyl-[14C]adenosylmethionine. Summed up:
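Enzyme from male rabbit lung: homogenate in 0.15 M KCl with 10^-4 M DTT and EDTA, 50 000 g supernatant, 40-60% ammonium sulfate fraction dialysed (some runs further Sephadex G-150 purified). Incubation in potassium phosphate pH 7.9 with N-methyltryptamine and S-[methyl-14C]adenosylmethionine, test compound in water or 5% DMSO, 37 °C. Stopped with borate pH 10; 14C-DMT extracted into isoamyl alcohol.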

Chain of Indolethylamine N-methyltransferase (O97972 whole entry): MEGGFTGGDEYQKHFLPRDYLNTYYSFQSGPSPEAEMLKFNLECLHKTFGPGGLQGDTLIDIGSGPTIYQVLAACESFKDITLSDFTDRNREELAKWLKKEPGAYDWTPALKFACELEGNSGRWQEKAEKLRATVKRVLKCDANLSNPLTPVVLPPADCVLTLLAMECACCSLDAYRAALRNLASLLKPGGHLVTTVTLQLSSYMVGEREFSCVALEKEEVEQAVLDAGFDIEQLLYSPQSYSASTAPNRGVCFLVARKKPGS

As for `C1CN=C2CCCN2C1`, the half-maximal inhibitory concentration (IC50) came out at 38.7 µM.

By IC50 is commonly meant the concentration at which inhibition is half-maximal.

The values above are taken from BindingDB's records for doi:10.1021/jm00189a004 (1979).
